Laboratory results taken from paper PMC4535690 (Angewandte Chemie (International ed. in English), 2015).
Where a SMILES comes first, the peptide text is derived from it. The star is where a group is joined. Acetyl(thymin-1-yl) = Cc1cn(CC(=O)*)c(=O)[nH]c1=O; Adenin9ylacetyl = Nc1ncnc2c1ncn2CC(=O)*

What was measured:
proteinase K = proteinase K (Parengyodontium album, UniProt P06873); assay: Proteolytic stability on incubation with proteinase K; format: in vitro ADME; conditions: single component, 0.2 mg/mL in HEPES buffer pH 7.4; proteinase K 3.2 U/mL; 24 h at 37 °C (Figure 3A; KTTPV Figure S9)
Sequence of proteinase K (P06873 106-384, species assumed): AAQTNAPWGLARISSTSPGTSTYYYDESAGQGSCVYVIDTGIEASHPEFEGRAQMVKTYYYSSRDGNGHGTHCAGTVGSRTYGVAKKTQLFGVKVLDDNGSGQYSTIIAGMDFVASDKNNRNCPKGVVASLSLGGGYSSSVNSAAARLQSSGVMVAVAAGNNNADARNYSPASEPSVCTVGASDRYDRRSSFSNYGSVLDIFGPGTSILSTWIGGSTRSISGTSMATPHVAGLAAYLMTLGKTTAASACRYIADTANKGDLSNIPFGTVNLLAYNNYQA

HeLa cells = assay: Biocompatibility; format: cell-based; conditions: 3 days incubation, single nucleopeptide (Figures S11 and S12)
In short: (§1)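 Nucleopeptides were tested singly and as two-component heterodimer mixtures. HeLa cells (24 h doubling time) were incubated for 3 days, and PC12 cells (92 h doubling time) for 7 days. Viability was then assessed as a measure of biocompatibility.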

PC12 cells = assay: Biocompatibility; format: cell-based; conditions: 7 days incubation (Figures S10, S11 and S12)
In short: as §1

Compound | Compound remained after incubating with proteinase K (proteinase K) | Toxicity to HeLa cells (HeLa cells) | Toxicity / inhibition of proliferation of PC12 cells (PC12 cells)
LGFNI [compound 3] | hydrolyzes completely | no toxicity | no toxicity
Cc1cn(CC(=O)N[C@@H](CCCCN)C(=O)N[C@H](C(=O)N[C@H](C(=O)N2CCC[C@H]2C(=O)N[C@H](C(=O)O)C(C)C)[C@@H](C)O)[C@@H](C)O)c(=O)[nH]c1=O [compound 1] ({Acetyl(thymin-1-yl)}-KTTPV-OH; N-terminus and C-terminus assumed) | – | no toxicity | no toxicity
CC(C)[C@H](NC(=O)[C@@H]1CCCN1C(=O)[C@@H](NC(=O)[C@@H](NC(=O)[C@H](CCCCN)NC(=O)Cn1cnc2c(N)ncnc21)[C@@H](C)O)[C@@H](C)O)C(=O)O [compound 2] (Adenin9ylacetyl-KTTPV-OH; N-terminus and C-terminus assumed) | – | no toxicity | no toxicity
